The nature of experiment [1]: Antiproliferative activity against human derived Acute myeloid leukemic cells assessed as reduction in cell viability incubated for 48 hr by CellTiter-Glo assay. In kind it is functional, cell-based. The note with it: Leukemia cell. Background: In ATP-based viability assays light output follows the ATP content of the culture.
Experiment [2] concerns MOLM-13. Nature of the experiment: Antitumor activity against human MOLM-13 cells harboring FLT-3 ITD mutant xenografted in BALB/c nude mouse assessed as decrease in phosphorylated STAT3 at Y704 residue at 150 mg/kg, po measured after 3 hrs by Western blot analysis. In kind it is functional, organism-based. An outline of the steps:
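Mice bearing s.c. MOLM-13 xenografts given a single oral dose of 150 mg/kg. Tumours harvested at 3 h; lysates immunoblotted for phospho-FLT3, -STAT3, -STAT5, -Akt and total actin.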
On the technique in general: A xenograft is tissue or cells of one species grown in another, often human tumour cells in immunodeficient mice.

Experiment [3] has as its system MOLM-13. Description: Induction of cell cycle arrest in human MOLM-13 cells harboring FLT3-ITD mutant assessed decrease in cell accumulation at S phase after 24 hrs by Propidium iodide staining based flow cytometric analysis. In kind it is functional. In a few lines: (§1)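 Cells then fixed in ice-cold 70% ethanol, stained with 20 ng/ml propidium iodide, and cell-cycle phases measured by flow cytometry.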
Background: A flow cytometer gives signals particle by particle.

Experiment [4] deals with MV4-11. Description: Induction of apoptosis in human MV4-11 cells harboring FLT3-ITD mutant assessed viable cells at […] after 48 hrs by AnnexinV-FITC/Propidium iodide staining based flow cytometric analysis (reference value: 86.15 %). In kind it is functional. The note with it: dose 0.15 µM.
Experiment [5] concerns MV4-11. Description: Antitumor activity against human MV4-11 cells harboring FLT-3 ITD mutant xenografted in BALB/c nude mouse assessed as tumor growth inhibition at 50 mg/kg, po administered daily for 21 days relative to control. In kind it is functional. The note with it: MV4-11, 504 h, time 21 day, read-out: TGI. In a few lines:
(§2)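 Female BALB/c nude mice implanted s.c. in right flank with 1 × 10^7 MV4-11 cells in serum-free medium mixed 1:1 with Matrigel. Randomised on day 11 at mean 146–150 mm3 (n=10/group); oral hydrochloride salt once daily for 21 days in 0.5% methylcellulose/0.1% Tween-80. Doses are free-base equivalents; caliper twice weekly; ANOVA with Dunnett's test.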

Experiment [6] in a line: Antiproliferative activity against human derived M4 Fab type Acute myeloid leukemic cells assessed as reduction in cell viability incubated for 48 hr by CellTiter-Glo assay. In kind it is functional, cell-based. The note with it: Leukemia cell. An outline of the steps:
(§3)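 Primary AML peripheral blood or bone marrow mononuclear cells thawed and expanded ex vivo; blasts counted between day 10 and 13, characterised by CD123 FACS and FLT3 genotyping. Blasts treated 48 h; proliferation IC50 read by CellTiter-Glo.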

Experiment [7] concerns MV4-11. Nature of the experiment: Induction of apoptosis in human MV4-11 cells harboring FLT3-ITD mutant assessed necrotic cells at 0.03 uM after 72 hrs by AnnexinV-FITC/Propidium iodide staining based flow cytometric analysis (reference value: 0.53 %). In kind it is functional.
Experiment [8] concerns MOLM-13. Description: Induction of cell cycle arrest in human MOLM-13 cells harboring FLT3-ITD mutant assessed increase in cell accumulation at G1 phase after 24 hrs by Propidium iodide staining based flow cytometric analysis. In kind it is functional. An outline of the steps: as §1
The nature of experiment [9]: Antiproliferative activity against human derived M5b Fab type Acute myeloid leukemic cells assessed as reduction in cell viability incubated for 48 hr by CellTiter-Glo assay. In kind it is functional, cell-based. The note with it: Leukemia cell. An outline of the steps:
as §3

In the next experiment the test system is Leukemia cell. Description: Induction of cell cycle arrest in human derived Acute myeloid leukemic cells assessed as increase in cell accumulation at G1 phase at 0.47 uM after 48 hrs by Propidium iodide staining based flow cytometric analysis.
Experiment [10] has as its system MV4-11. Description: Induction of apoptosis in human MV4-11 cells harboring FLT3-ITD mutant assessed necrotic cells at […] after 48 hrs by AnnexinV-FITC/Propidium iodide staining based flow cytometric analysis (reference value: 0.45 %). In kind it is functional. The note with it: dose 0.15 µM.
Experiment [11] has as its system MV4-11. Nature of the experiment: Induction of apoptosis in human MV4-11 cells harboring FLT3-ITD mutant assessed late apoptotic cells at 0.03 uM after 72 hrs by AnnexinV-FITC/Propidium iodide staining based flow cytometric analysis (reference value: 1.48 %). In kind it is functional.
The subject of experiment [12] is RS4-11. Description: Induction of cell cycle arrest in human RS4-11 cells assessed decrease in cell accumulation at S phase after 24 hrs by Propidium iodide staining based flow cytometric analysis. In kind it is functional. In a few lines: as §1
In experiment [13] the test system is MV4-11. Nature of the experiment: Induction of apoptosis in human MV4-11 cells harboring FLT3-ITD mutant assessed late apoptotic cells at […] after 48 hrs by AnnexinV-FITC/Propidium iodide staining based flow cytometric analysis (reference value: 1.56 %). The note with it: dose 0.15 µM. In kind it is functional.
The nature of experiment [14]: Antiproliferative activity against relapsed human derived Acute myeloid leukemic cells assessed as reduction in cell viability incubated for 48 hr by CellTiter-Glo assay. The note with it: Leukemia cell. In kind it is functional, cell-based. An outline of the steps: as §3
Experiment [15] has as its system MV4-11. Description: Induction of apoptosis in human MV4-11 cells harboring FLT3-ITD mutant assessed necrotic cells at 0.03 uM after 48 hrs by AnnexinV-FITC/Propidium iodide staining based flow cytometric analysis (reference value: 0.45 %). In kind it is functional.
In experiment [16] the test system is MV4-11. Nature of the experiment: Induction of apoptosis in human MV4-11 cells harboring FLT3-ITD mutant assessed viable cells at 0.03 uM after 72 hrs by AnnexinV-FITC/Propidium iodide staining based flow cytometric analysis (reference value: 90.5 %). In kind it is functional.
Experiment [17] can be described thus: Antiproliferative activity against relapsed human derived M3 Fab type Acute myeloid leukemic cells assessed as reduction in cell viability incubated for 48 hr by CellTiter-Glo assay. In kind it is functional, cell-based. The note with it: Leukemia cell. In a few lines:
as §3

Experiment [18] has as its system MV4-11. Nature of the experiment: Induction of apoptosis in human MV4-11 cells harboring FLT3-ITD mutant assessed as increase in early apoptotic cells after 72 hrs by AnnexinV-FITC/Propidium iodide staining based flow cytometric analysis. The note with it: dose 0.03-0.15 µM. In kind it is functional, cell-based.
Experiment [19] concerns MV4-11. Description: Induction of apoptosis in human MV4-11 cells harboring FLT3-ITD mutant assessed early apoptotic cells at 0.03 uM after 72 hrs by AnnexinV-FITC/Propidium iodide staining based flow cytometric analysis (reference value: 7.34 %). In kind it is functional.
Experiment [20] relates to MV4-11. Nature of the experiment: Induction of cell cycle arrest in human MV4-11 cells harboring FLT3-ITD mutant assessed increase in cell accumulation at G1 phase after 24 hrs by Propidium iodide staining based flow cytometric analysis. In kind it is functional. In a few lines: as §1
Experiment [21] has as its system MV4-11. Description: Induction of apoptosis in human MV4-11 cells harboring FLT3-ITD mutant assessed early apoptotic cells at […] after 72 hrs by AnnexinV-FITC/Propidium iodide staining based flow cytometric analysis (reference value: 7.34 %). In kind it is functional. The note with it: dose 0.15 µM.
The subject of experiment [22] is RS4-11. Nature of the experiment: Induction of cell cycle arrest in human RS4-11 cells assessed increase in cell accumulation at G1 phase after 24 hrs by Propidium iodide staining based flow cytometric analysis. In kind it is functional. In a few lines:
as §1

The test system of experiment [23] is MV4-11. Nature of the experiment: Antitumor activity against human MV4-11 cells harboring FLT-3 ITD mutant xenografted in BALB/c nude mouse assessed as tumor growth inhibition at 100 mg/kg, po administered daily for 21 days relative to control. In kind it is functional. The note with it: MV4-11, 504 h, time 21 day, read-out: TGI. In a few lines: as §2

Calls of active or inactive are those of the source. The rule behind the calls is not given here.

As a reminder, the IC50 is the concentration that inhibits the measured activity by half.

For the compound `C1=N/C2=N/c3ccc(OCCN4CCCC4)c(c3)COC/C=C/COCc3cccc(c3)C(=C1)N2` [PACRITINIB], the IC50 turned out to be 460 nM in experiment [1]; 840 nM in [6]; 240 nM in experiment [9]; 1330 nM in [14]; 210 nM in experiment [17]. The outcome in the experiment on MOLM-13 [2] and in the experiment with Leukemia cell was Active. In addition, the Activity entry was “Dose-Dependent Effect” in the experiment on MOLM-13 [3]; 35.61% in the experiment with MV4-11 [4]; 1.06% with MV4-11 [7]; “Dose-Dependent Effect” in the experiment on MOLM-13 [8]; 4.18% in the experiment with MV4-11 [10]; 3.74% in the experiment on MV4-11 [11]. Moreover, the Activity result was “Dose-Dependent Effect” with RS4-11 [12]; 20.83% with MV4-11 [13]; 0.94% with MV4-11 [15]; 72.52% with MV4-11 [16]; “Dose-Dependent Effect” in the experiment on MV4-11 [18]; 22.69% with MV4-11 [19]. The results for the Activity entry in the experiment with MV4-11 [20], in the experiment with MV4-11 [21] and in the experiment on RS4-11 [22] were “Dose-Dependent Effect”, 58.69% and “Dose-Dependent Effect”, respectively. Further, in the experiment on MV4-11 [5], the inhibition in vivo at 50 mg/kg worked out at 92%. Also, the inhibition in vivo at 100 mg/kg in the experiment on MV4-11 [23] stood at 121%.

These data come from ChEMBL document CHEMBL5715947 (Blood Cancer J, 2011).
